Experimental data as given in the RNAGym collection of RNA variant scans (doi:10.1126/science.aae0568).
This sample holds only a part of the variants without activity.

B1: tRNA (parent)
chain: GUUCCGUUGGCGUAAUGGUAACGCGUCUCCCUCCUAAGGAGAAGACUGCGGGUUCGAGUCCCGUACGGAACG

Variants of: B1
Assay: yeast fitness relative to wild type (ratio to wild type); higher = fitter; tRNA-Arg(CCU), competitive growth, 37 C, YPD
Procedure, shortened: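 Start and end populations of a pooled competition were compared by 100-nucleotide paired-end sequencing of gene amplicons. The Saccharomyces cerevisiae strains carried tRNA-Arg(CCU) gene variants at the native genomic locus, synthesised with a 3% per-site mutation rate at 69 sites, and competed in YPD at 37°C for 24 hours in six parallel replicates. Darwinian fitness relative to wild type was based on the change in genotype frequencies. Genotypes required ≥ 100 starting reads, and estimates < 0.5 were set to 0.5.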
With C11A C34U the yeast fitness was 0.552. Variant C11A C24U has a yeast fitness of 0.61. With C11A C22G G25A C34A G41A C66A the yeast fitness was ≤ 0.5. With C11A C27U C33U U35C C62U A65G the yeast fitness was ≤ 0.5. In the case of C11A G17A U35G, the yeast fitness is reported as ≤ 0.5. For C11A C61G A65C, the yeast fitness was 0.567. With C11A C29G U54A the yeast fitness was 0.69. For C11A C30A G52C A65G, the yeast fitness was ≤ 0.5. With C11A A45G U53G the yeast fitness was ≤ 0.5. In the case of C11A C24G C30G A57U G68U, the yeast fitness is reported as ≤ 0.5. C11A C31G A42U showed a yeast fitness of 0.537. In the case of C11A C29G A57G, the yeast fitness is reported as ≤ 0.5. Variant C11A C24U C34A A37U C62A C66A has a yeast fitness of 0.599. With C11A C30U A43C G67U the yeast fitness was ≤ 0.5. In the case of C11A C27U G56C, the yeast fitness is reported as ≤ 0.5. With C11A A45C C55U the yeast fitness was 0.517. With C11A C31A G44C A65U the yeast fitness was ≤ 0.5. Variant C11A C31A G44C A65G has a yeast fitness of 0.553. In the case of C11A C34G U59G, the yeast fitness is reported as ≤ 0.5. For C11A C27G U32C C33U C62U A65G, the yeast fitness was ≤ 0.5. With C11A A57G A69G the yeast fitness was ≤ 0.5. Work on C11A C31U yielded a yeast fitness of 0.664. Work on C11A C31A yielded a yeast fitness of 0.524. In the case of C11A C46U C62A A65C, the yeast fitness is reported as ≤ 0.5. For C11A C30U C49G G50A U64A, the yeast fitness was ≤ 0.5. For C11A C24G C34G, the yeast fitness was ≤ 0.5. With C11A C61G A65C A70C the yeast fitness was ≤ 0.5. For C11A C27U C46G, the yeast fitness was 0.524. In the case of C11A C24A U26A G44C, the yeast fitness is reported as ≤ 0.5. With C11A C27G U59A the yeast fitness was ≤ 0.5. In the case of C11A C24U U32A U35C U59C, the yeast fitness is reported as ≤ 0.5. In the case of C11A C29U C31G G58C, the yeast fitness is reported as ≤ 0.5. In the case of C11A C31U C62A, the yeast fitness is reported as ≤ 0.5. For C11A C31U C62U, the yeast fitness was 0.544. In the case of C11A C30G A45U A57G C60A, the yeast fitness is reported as ≤ 0.5. In the case of C11A C34A G44C A70U, the yeast fitness is reported as ≤ 0.5. In the case of C11A C31A U53A, the yeast fitness is reported as ≤ 0.5. In the case of C11A C34A C55U C60A, the yeast fitness is reported as ≤ 0.5. For C11A C30G G48C, the yeast fitness was ≤ 0.5. With C11A C24G C34U C49A the yeast fitness was ≤ 0.5. With C11A C31U C34U G58C C60U C62U G63C the yeast fitness was ≤ 0.5. C11A C27A G67A showed a yeast fitness of 0.626. For C11A G12C, the yeast fitness was 0.612. With C11A C24A A36G G48A the yeast fitness was ≤ 0.5. In the case of C11A C27U A36G C49A, the yeast fitness is reported as ≤ 0.5. With C11A C27G G68A the yeast fitness was ≤ 0.5. For C11A C27A A69U, the yeast fitness was ≤ 0.5. With C11A C27G G67C the yeast fitness was ≤ 0.5. For C11A C33A A36C G63C C66G, the yeast fitness was 0.582. Variant C11A C31U G56A G58C has a yeast fitness of 0.595. With C11A C30G C31U U32C A42G G52A the yeast fitness was ≤ 0.5. In the case of C11A A43U C46U U47G G58A, the yeast fitness is reported as ≤ 0.5. In the case of C11A C29G A65U G68A, the yeast fitness is reported as ≤ 0.5. For C11A C62G A69U, the yeast fitness was ≤ 0.5. With C11A C24U G56A G67C A70G the yeast fitness was ≤ 0.5. For C11A C22G C34A G41A A70U, the yeast fitness was ≤ 0.5. For C11A C29A G56A C66G, the yeast fitness was ≤ 0.5. In the case of C11A C27G U35A A43U U54C A65G G68A, the yeast fitness is reported as ≤ 0.5. With C11A C31G C34G C46G U59A G63A the yeast fitness was ≤ 0.5. With C11A C49A C61G the yeast fitness was 0.53. Variant C11A C31U A70U has a yeast fitness of 0.629. For C11A C31A C61G A65C A70C, the yeast fitness was ≤ 0.5. With C11A C33U C60G the yeast fitness was 0.531. C11A C46A showed a yeast fitness of 0.745. With C11A C46G the yeast fitness was 0.651. In the case of C11A C24U U32A U35C C55A G58A, the yeast fitness is reported as ≤ 0.5. For C11A C27U G41C A42G C60G, the yeast fitness was ≤ 0.5. Variant C11A C27U C60G has a yeast fitness of 0.532. For C11A C22G U53C C66U, the yeast fitness was ≤ 0.5. With C11A G12A G23A C33G A45C the yeast fitness was ≤ 0.5. C11A C49U gave a yeast fitness of 0.658. In the case of C11A C49G, the yeast fitness is reported as 0.782. In the case of C11A C29A A57G A65C, the yeast fitness is reported as ≤ 0.5. For C11A C27G C61A, the yeast fitness was ≤ 0.5. For C11A C24U C31U G67A, the yeast fitness was ≤ 0.5. Variant C11A C22U G44C C60U A69G has a yeast fitness of 0.597. Work on C11A G18A C31U A69C yielded a yeast fitness of 0.605. In the case of C11A C33U U54C, the yeast fitness is reported as ≤ 0.5. With C11A C24U U32A U35C C55G the yeast fitness was ≤ 0.5. With C11A C29A A42G the yeast fitness was ≤ 0.5. With C11A C24G C34G A36G the yeast fitness was ≤ 0.5. Variant C11A C22G G48C has a yeast fitness of 0.535. With C11A G17U A20G C31A the yeast fitness was ≤ 0.5.
